The source of these data is ChEMBL document CHEMBL4007420, “Structural Optimization and Pharmacological Evaluation of Inhibitors Targeting Dual-Specificity Tyrosine Phosphorylation-Regulated Kinases (DYRK) and CDC-like kinases (CLK) in Glioblastoma” (J Med Chem, 2017).

The target in experiment [1] is T1, Dual specificity tyrosine-phosphorylation-regulated kinase 2 (Homo sapiens, UniProt Q92630).
T1 sequence (Q92630 whole entry): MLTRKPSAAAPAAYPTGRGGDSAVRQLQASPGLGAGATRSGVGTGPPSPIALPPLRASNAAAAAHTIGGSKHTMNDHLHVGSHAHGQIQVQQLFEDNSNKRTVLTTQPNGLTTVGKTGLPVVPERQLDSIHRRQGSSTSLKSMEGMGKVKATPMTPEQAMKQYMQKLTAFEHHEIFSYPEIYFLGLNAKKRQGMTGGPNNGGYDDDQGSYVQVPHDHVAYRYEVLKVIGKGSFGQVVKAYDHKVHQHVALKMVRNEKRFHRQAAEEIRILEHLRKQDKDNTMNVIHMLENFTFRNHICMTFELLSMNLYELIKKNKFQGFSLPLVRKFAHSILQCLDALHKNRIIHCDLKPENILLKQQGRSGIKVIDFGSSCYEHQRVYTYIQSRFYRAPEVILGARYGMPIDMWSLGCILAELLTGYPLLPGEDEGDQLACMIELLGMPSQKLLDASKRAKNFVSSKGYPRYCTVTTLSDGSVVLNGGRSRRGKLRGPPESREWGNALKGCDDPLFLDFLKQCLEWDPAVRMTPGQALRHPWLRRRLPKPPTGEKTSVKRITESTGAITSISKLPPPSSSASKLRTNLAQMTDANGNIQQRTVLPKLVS
In words: Inhibition of DYRK2 (unknown origin) using woodtide as substrate after 40 mins in presence of [gamma-33P]ATP by microbeta scintillation counting.

Experiment [2] has as its target Dual specificity tyrosine-phosphorylation-regulated kinase 1A (Homo sapiens, UniProt Q13627). The experiment can be described thus: Inhibition of DYRK1A (unknown origin) using woodtide as substrate after 10 mins in presence of [gamma-33P]ATP by microbeta scintillation counting.
The target in experiment [3] is Dual specificity tyrosine-phosphorylation-regulated kinase 1B (Homo sapiens, UniProt Q9Y463). In words: Inhibition of DYRK1B (unknown origin) using woodtide as substrate after 40 mins in presence of [gamma-33P]ATP by microbeta scintillation counting.
Sequence of Dual specificity tyrosine-phosphorylation-regulated kinase 1B (Q9Y463 whole entry): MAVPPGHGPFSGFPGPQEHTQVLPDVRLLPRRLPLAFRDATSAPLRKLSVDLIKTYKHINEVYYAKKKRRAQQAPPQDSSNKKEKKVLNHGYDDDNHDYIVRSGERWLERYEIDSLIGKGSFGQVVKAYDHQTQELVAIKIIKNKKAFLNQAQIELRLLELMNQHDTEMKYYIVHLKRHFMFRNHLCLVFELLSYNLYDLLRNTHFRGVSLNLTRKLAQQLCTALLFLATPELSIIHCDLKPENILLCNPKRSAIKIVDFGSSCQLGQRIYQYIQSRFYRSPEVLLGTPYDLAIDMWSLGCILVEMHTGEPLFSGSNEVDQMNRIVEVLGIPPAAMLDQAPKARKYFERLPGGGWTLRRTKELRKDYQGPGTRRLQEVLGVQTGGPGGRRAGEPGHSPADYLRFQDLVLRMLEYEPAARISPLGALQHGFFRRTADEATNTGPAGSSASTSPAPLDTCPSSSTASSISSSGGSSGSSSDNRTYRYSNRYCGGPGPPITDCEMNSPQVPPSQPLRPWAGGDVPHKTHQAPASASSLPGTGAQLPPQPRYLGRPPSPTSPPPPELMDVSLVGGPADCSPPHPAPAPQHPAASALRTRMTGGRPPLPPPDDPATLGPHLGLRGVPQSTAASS
Experiment [4] concerns the target Dual specificity protein kinase CLK1 (Homo sapiens, UniProt P49759). In words: Inhibition of CLK1 (unknown origin) using KKGRSRSRSRSRSR as substrate after 40 mins in presence of [gamma-33P]ATP by microbeta scintillation counting. The essentials:
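CLK1 was assayed with RS peptide substrate at 100 µM ATP.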

The nature of experiment [5]: Cytotoxicity against patient-derived RN1 cells assessed as reduction in cell viability after 3 days by Alamar blue assay. The following applies: Homo sapiens, RN1, 72 h. The experiment is classed as functional, cell-based. The essentials: (§1)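 The patient-derived glioblastoma lines were grown as stem cells under defined conditions to keep the phenotype and genotype of the resected tumours. Viability after treatment was read with Alamar blue.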

Experiment [6] can be described thus: Cytotoxicity against patient-derived WK1 cells assessed as reduction in cell viability after 5 days by Alamar blue assay. The experiment is classed as functional, cell-based. The following applies: Homo sapiens, WK1, 120 h. The essentials:
as §1
A general note: Resazurin is reduced to fluorescent resorufin, in cell work by metabolically active cells.

Experiment [7] can be described thus: Cytotoxicity against patient-derived JK2 cells assessed as reduction in cell viability after 3 days by Alamar blue assay. Type of experiment: functional, cell-based. The note with it: Homo sapiens, JK2, 72 h. The essentials: as §1
A short description of experiment [8]: Cytotoxicity against patient-derived SJH1 cells assessed as reduction in cell viability after 3 days by Alamar blue assay. The note with it: Homo sapiens, SJH1, 72 h. The experiment is classed as functional, cell-based. The essentials: as §1
The next experiment is filed under the species Homo sapiens. The experiment can be described thus: Inhibition of tubulin (unknown origin) polymerization.

SMILES strings stand for the structures. The source made the active and inactive calls. The calls are words filed in the database; no cut-off is given here.

Sequence of Dual specificity protein kinase CLK1 (P49759 whole entry): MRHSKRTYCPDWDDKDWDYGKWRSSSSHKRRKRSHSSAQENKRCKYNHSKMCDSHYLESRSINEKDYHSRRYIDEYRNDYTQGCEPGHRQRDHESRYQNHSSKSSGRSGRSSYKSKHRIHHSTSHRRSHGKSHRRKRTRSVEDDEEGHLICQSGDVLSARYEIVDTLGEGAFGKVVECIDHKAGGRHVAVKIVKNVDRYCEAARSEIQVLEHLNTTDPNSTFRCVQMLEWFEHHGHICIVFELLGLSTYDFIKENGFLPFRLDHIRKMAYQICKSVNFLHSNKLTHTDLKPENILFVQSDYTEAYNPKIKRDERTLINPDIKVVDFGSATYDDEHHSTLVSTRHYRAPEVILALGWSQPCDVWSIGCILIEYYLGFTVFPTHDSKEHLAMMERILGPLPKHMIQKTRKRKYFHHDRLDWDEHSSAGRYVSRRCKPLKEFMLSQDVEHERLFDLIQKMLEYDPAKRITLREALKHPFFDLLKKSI

As usually defined, the IC50 is the concentration that gives 50% inhibition. In general, EC50 refers to the concentration that produces a half-maximal response. Take `Oc1ccc(-c2c[nH]c3ncc(-c4ccc(-c5nnn[nH]5)cc4)cc23)cc1`: the IC50 in experiment [1] came out at 408 nM; in [2], 86 nM; in experiment [3], 42 nM; in [4], 70 nM. For the same molecule, the EC50 in [5], in [6], in experiment [7] and in [8] was > 50000 nM throughout.
For the molecule `Oc1ccc(-c2c[nH]c3ncc(-c4ccc5[nH]ccc5c4)cc23)cc1`, the IC50 in [1] came to 644 nM; in experiment [2], 204 nM; in experiment [3] it was 51 nM; in [4] it was 26 nM. Besides, the EC50 in experiment [5] is > 50000 nM; in experiment [6], > 50000 nM; in experiment [7], > 50000 nM; in [8], 30000 nM.
With `Oc1ccc(-c2ccc3[nH]nc(-c4ccc(O)cc4)c3c2)cc1`, the IC50 in experiment [1], in experiment [2], in experiment [3] and in experiment [4] was > 1000 nM in each case. In addition, the EC50 in experiment [5], in experiment [6], in [7] and in experiment [8] was > 50000 nM throughout.
For the molecule `O=C(Nc1cccc(O)c1)c1cnc2[nH]cc(-c3ccc(O)cc3)c2c1`, the IC50 in [1] is 847 nM; in [2], 127 nM; in experiment [3] it was 138 nM; in [4] it was 34 nM. For the same molecule, the EC50 was 13800 nM in experiment [5], 13200 nM in experiment [6], 38900 nM in [7] and 5700 nM in [8].
As to `CC(=O)O[C@H]1C(=O)[C@@]2(C)[C@H]([C@H](OC(=O)c3ccccc3)[C@]3(O)C[C@H](OC(=O)[C@H](O)[C@@H](NC(=O)c4ccccc4)c4ccccc4)C(C)=C1C3(C)C)[C@]1(OC(C)=O)CO[C@@H]1C[C@@H]2O`, in the experiment filed under Homo sapiens, the inhibition result was “Active”.
For the molecule `CS(=O)(=O)Nc1ccc(-c2cnc3[nH]cc(-c4ccc(O)cc4)c3c2)cc1`, the IC50 was determined as 724 nM in [1], 56 nM in experiment [2], 130 nM in experiment [3] and 44 nM in experiment [4]. Further, the EC50 worked out at 14000 nM in experiment [5], 42000 nM in experiment [6], 13000 nM in [7] and 42000 nM in experiment [8].
In the case of `O=C(Nc1cccc(O)c1)c1c[nH]c2ncc(-c3ccc(O)cc3)cc12`, the IC50 in [1], in experiment [2], in experiment [3] and in experiment [4] was > 1000 nM throughout. The EC50 in experiment [5], in [6], in experiment [7] and in experiment [8] was > 50000 nM in each case.
With `CC[C@]1(O)C[C@@H]2CN(CCc3c([nH]c4ccccc34)[C@@](C(=O)OC)(c3cc4c(cc3OC)N(C)[C@H]3[C@@](O)(C(=O)OC)[C@H](OC(C)=O)[C@]5(CC)C=CCN6CC[C@]43[C@@H]65)C2)C1`, the inhibition result in the experiment filed under Homo sapiens was “Active”.
In the case of `Oc1ccc(-c2cnc3[nH]cc(-c4ccc5[nH]ccc5c4)c3c2)cc1`, the IC50 was determined as 571 nM in [1], 169 nM in experiment [2], 83 nM in [3] and 117 nM in experiment [4]. For the same molecule, the EC50 was determined as 5700 nM in experiment [5], 6200 nM in experiment [6], 6300 nM in experiment [7] and 2200 nM in experiment [8].
Regarding `Oc1ccc(-c2cnc3[nH]cc(-c4ccc(-c5nnn[nH]5)cc4)c3c2)cc1`, the IC50 in experiment [1] turned out to be 416 nM; in experiment [2] it was 280 nM; in experiment [3], 172 nM; in [4] it was 85 nM. The 50% effective concentration (EC50) in experiment [5], in experiment [6], in experiment [7] and in [8] was > 50000 nM each time.
For `O=[N+]([O-])c1ccc(-c2cnc3[nH]cc(-c4ccc(O)cc4)c3c2)cc1`, the IC50 in experiment [1] is > 1000 nM; in [2] it was 212 nM; in experiment [3] it was 198 nM; in experiment [4], 187 nM. The EC50 in experiment [5], in experiment [6], in [7] and in experiment [8] was > 50000 nM throughout.
On to `O=C(Nc1ccc(O)cc1)c1cnc2[nH]cc(-c3ccc(O)cc3)c2c1`, for which the half-inhibitory concentration (IC50) in [1] was > 1000 nM; in [2], 344 nM; in experiment [3], 128 nM; in experiment [4], 12 nM. The EC50 in experiment [5] amounted to 12500 nM; in [6], 21000 nM; in experiment [7], 37800 nM; in experiment [8] it was 5200 nM.
Consider `NC(=O)Nc1ccc(-c2cnc3[nH]cc(-c4ccc(O)cc4)c3c2)cc1`, for which the concentration for half-maximal inhibition (IC50) in [1] turned out to be 476 nM; in experiment [2], 31 nM; in experiment [3], 17 nM; in experiment [4] it was 9.6 nM. The EC50 is 22000 nM in experiment [5], > 50000 nM in experiment [6], > 50000 nM in [7] and 28000 nM in experiment [8].
As for `Oc1ccc(-c2ccc3[nH]cc(-c4ccc(O)cc4)c3c2)cc1`, the IC50 in experiment [1], in experiment [2], in experiment [3] and in experiment [4] was > 1000 nM each time. The EC50 in [5], in experiment [6], in [7] and in experiment [8] was > 50000 nM in each case.
For `Oc1ccc(-c2cnc3[nH]cc(-c4ccc(O)cc4)c3c2)cc1`, the IC50 in [1] came to 166 nM; in [2], 14 nM; in experiment [3], 15 nM; in experiment [4] it was 48 nM. The EC50 was 2000 nM in experiment [5], 1100 nM in [6], 5100 nM in experiment [7] and 4100 nM in [8].
For `O=C(Nc1ccc(O)cc1)c1c[nH]c2ncc(-c3ccc(O)cc3)cc12`, the IC50 in experiment [1], in [2], in [3] and in [4] was > 1000 nM in each case. Further, the concentration for a half-maximal effect (EC50) in experiment [5], in experiment [6], in [7] and in experiment [8] was > 50000 nM each time.
